Data on 3 compounds can be found in paper PMC11951139 (Journal of Agricultural and Food Chemistry, 2025).

Entries after “also recorded” stand apart in the source; their conditions may differ.

The test system of assay [1] is D. melanogaster adult flies. The experiment in a line: Insecticidal activity, combined gastric poisoning and contact method. It counts as in vivo, Drosophila melanogaster. Conditions: for insecticidal activity: 500 μg/mL, adult flies, mortality after 24 h. The method, boiled down:
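Adult fruit flies, about twenty 2-day-old per dish. Apple slices soaked 1 min in test solution, then placed in the Petri dish, combining ingestion and contact exposure. Triplicate per treatment, with water as negative and avermectin as positive control. Held at 24 ± 1 °C, 75 ± 5% RH, 16 h light:8 h dark. Mortality scored at 24 h by gently touching insects with a brush.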

The subject of another assay is DmATG8a^K48A. The experiment in a line: MST binding to the DmATG8a K48A mutant. The arrangement: species or system Drosophila melanogaster. Particulars: 25 °C. Put shortly: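 K48A point mutant of DmATG8a made by site-directed mutagenesis in pET-32a. Expressed and purified as for wild type: E. coli BL21(DE3), His-tag affinity, TEV cleavage, desalting. Binding of the test indole assessed by microscale thermophoresis with fluorescently labelled protein.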

In a further assay the target is DmATG8a (Drosophila melanogaster, UniProt Q9W2S2). The experiment in a line: Microscale thermophoresis. Type of assay: binding. Particulars: for Kd: Kd value (binding affinity with DmATG8a), MST, fluorescently labeled DmATG8a. Put shortly:
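Wild-type DmATG8a expressed from pET-32a in E. coli BL21(DE3), induced with 1 mM IPTG at 20 °C for 16 h. Purified by His-tag affinity, TEV tag removal and size exclusion in 20 mM Tris-HCl, 300 mM NaCl, pH 7.5. Protein labelled with RED-NHS dye. Test compounds and tryptophan run as 16-point dilutions from 0.06 to 2000 μM, 5 min in the dark, then MST on a Monolith NT.115.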

As a reminder, the LC50 is the concentration that kills 50% of the test population. Usually Kd stands for the free concentration of one partner at which half of the binding sites on the other are occupied at equilibrium, for simple one-to-one binding. Read a low Kd as tighter binding. The mortality is the percentage killed.

DmATG8a, sequence (Q9W2S2 1-121): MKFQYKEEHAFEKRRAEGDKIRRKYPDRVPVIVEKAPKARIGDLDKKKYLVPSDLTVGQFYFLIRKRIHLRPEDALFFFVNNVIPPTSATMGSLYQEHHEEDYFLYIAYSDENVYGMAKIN

For `Fc1ccc2cc[nH]c2c1` [6-fluoroindole], the insecticidal activity in assay [1] turned out to be 100%. In addition, the LC50 in assay [1] (Drosophila melanogaster, 24 h) was 169 µg/mL. In addition, the “binding to DmATG8a^K48A” value with DmATG8a^K48A was “no affinity; also recorded: no binding”. For the same compound, on DmATG8a (Kd of 6-fluoroindole versus Kd of tryptophan), the “fold lower Kd than tryptophan” value is listed as “approximately 19 fold”. Further, the Kd at DmATG8a came to 3.54 µM.

Take `CC[C@H](C)[C@H]1O[C@]2(C=C[C@@H]1C)C[C@@H]1C[C@@H](C/C=C(\C)[C@@H](O[C@H]3C[C@H](OC)[C@@H](O[C@H]4C[C@H](OC)[C@@H](O)[C@H](C)O4)[C@H](C)O3)[C@@H](C)/C=C/C=C3\CO[C@@H]4[C@H](O)C(C)=C[C@@H](C(=O)O1)[C@]34O)O2` [avermectin]: the insecticidal activity in assay [1] was found to be 100%. Further, in assay [1] (Drosophila melanogaster, 24 h), the LC50 is 30.5 µg/mL and the mortality at 15 µg/mL was 33%.

Turning to `N[C@@H](Cc1c[nH]c2ccccc12)C(=O)O` [tryptophan, reference compound], the Kd at DmATG8a came out at 67 µM.
